{
  "source": "paper PMC3134944",
  "about": "(Current Chemical Genomics, 2011)",
  "key": {"[1]": {"test_system": "purified his-GAPDHS", "settings": "baculovirus/insect cell expressed his-GAPDHS ref 22; cited from earlier work"}, "[2]": {"test_system": "GAPDH isozymes", "settings": "ref PMID: 12788228, PMID: 2353814; cited from earlier work"}, "[3]": {"target": "recombinant human GST-GAPDHS (Homo sapiens, UniProt O14556)", "sequence (O14556 69-408)": "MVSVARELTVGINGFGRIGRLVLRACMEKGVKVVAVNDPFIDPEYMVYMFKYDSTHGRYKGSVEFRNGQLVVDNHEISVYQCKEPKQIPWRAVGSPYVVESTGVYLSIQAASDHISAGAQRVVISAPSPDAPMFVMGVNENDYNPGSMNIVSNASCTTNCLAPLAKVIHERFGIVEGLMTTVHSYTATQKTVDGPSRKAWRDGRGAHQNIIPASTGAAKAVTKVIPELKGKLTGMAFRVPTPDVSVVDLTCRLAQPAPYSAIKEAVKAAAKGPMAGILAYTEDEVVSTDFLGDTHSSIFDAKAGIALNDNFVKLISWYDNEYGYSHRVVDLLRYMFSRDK", "assay": "GAPDHS dose response / IC50 determination", "type": "biochemical", "method_in_brief": "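IC50 against GST-GAPDHS used the single-point assay conditions with two-fold serial dilutions in DMSO, giving 10 final concentrations from 80 µM to […]. Percent inhibition at each concentration was fitted to a four-parameter variable-slope equation for IC50 and Hill slope. Some runs included 0.01% Tween-20 (final). Ligand efficiency and binding efficiency index were calculated from IC50.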"}},
  "data": [
    {"smiles": "CC1=CC(=O)c2ccccc2C1=O", "note": "[Menadione]", "values": [
      {"measurement": "active in Prestwick screen against his-GAPDHS", "setting": "[1]", "result": "identified as actives"},
      {"measurement": "inhibitor of GAPDH isozymes in vivo", "setting": "[2]", "result": "non-selective inhibitor"},
      {"measurement": "IC50", "setting": "[3]; IC50, follow up, absence of Tween-20, dry powder, no detergent", "result": 47, "unit": "µM"},
      {"measurement": "IC50", "setting": "[3]; IC50 in the presence of 0.01% Tween-20, dry powder, 0.01% Tween-20", "result": 53, "unit": "µM"}
    ]}
  ]
}
